Data reported in ChEMBL document CHEMBL1155270, “Modifications at the C-terminus to improve pyrrole-imidazole polyamide activity in cell culture” (J Med Chem, 2009).
Activity calls are given as the source filed them. No cut-off for these calls is given here.

Legend:
U-251 [1] = experiment: Inhibition of desferrioxamine-induced VEGF mRNA expression in human U251 cells at 1 uM by quantitative RT-PCR analysis; assay type: functional
Summary of the method: (§1)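 In U251 cells, induced VEGF mRNA was quantified by real-time RT-PCR after polyamide at 1, 0.2 and 0.02 μM, with DMSO ≤0.1%. Values were normalized to untreated induced cells; uninduced and DMSO-vehicle controls were run alongside.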

U-251 [2] = experiment: Inhibition of desferrioxamine-induced VEGF mRNA expression in human U251 cells at 0.02 to 0.2 uM by quantitative RT-PCR analysis; assay type: functional, cell-based; summary of the method: as §1
LNCaP [3] = experiment: Inhibition of desferrioxamine-induced VEGF mRNA expression in human LNCAP cells at 10 uM by quantitative RT-PCR analysis; assay type: functional
Summary of the method: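 DFO-induced VEGF mRNA was measured in LNCaP cells by quantitative real-time RT-PCR, following the LNCaP PSA protocol but with non-charcoal-stripped FBS. Polyamide doses were 10, 2 and 0.2 μM, with DMSO ≤0.1%. Levels were normalized to untreated induced cells; untreated uninduced and DMSO controls were included.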

Nucleic Acid [4] = experiment: Binding affinity to 5'-GTGCATACGTGGGC-3' sequence of DNA assessed as change in melting temperature by spectrophotometry; assay type: nucleic-acid assay
LNCaP [5] = experiment: Inhibition of dihydrotestosterone-induced prostate specific antigen expression in human LNCAP cells at 5 uM by quantitative RT-PCR analysis; assay type: functional
Summary of the method: (§2)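 LNCaP cells were induced with 1 nM DHT and PSA mRNA measured by quantitative real-time RT-PCR. Oxime-linked polyamides were given at 5, 1 and 0.1 μM, and unconjugated controls at 5 μM, with DMSO ≤0.1%. Expression was normalized to untreated DHT-induced cells; uninduced and DMSO controls were included.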

LNCaP [6] = experiment: Inhibition of dihydrotestosterone-induced prostate specific antigen expression in human LNCAP cells at 1 uM by quantitative RT-PCR analysis; assay type: functional, cell-based; summary of the method: as §2
LNCaP [7] = experiment: Inhibition of dihydrotestosterone-induced prostate specific antigen expression in human LNCAP cells by quantitative RT-PCR analysis; assay type: functional, cell-based
Summary of the method: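 For gene-regulation IC50, DHT (1 nM)-induced LNCaP cells were dosed across 30–0.1 μM or 10–0.03 μM. PSA mRNA was quantified by real-time RT-PCR and normalized to induced untreated cells. Isotherms from three independent experiments were fitted with a modified Hill equation.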

LNCaP [8] = experiment: Cytotoxicity against human LNCAP cells at 5 uM after 48 hrs by WST1 assay; assay type: functional, cell-based
LNCaP [9] = experiment: Cytotoxicity against human LNCAP cells after 48 hrs by WST1 assay; assay type: functional, cell-based
Summary of the method: (§3)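 LNCaP cells were seeded at 10-15 × 10^2 per well and allowed to settle 48 h before polyamide was added as 2× media solutions (DMSO <0.1%). After 48 h exposure, media was replaced and cells recovered 24 h. WST-1 was added for 30 min and A450 read. Wells were corrected for media-only background and normalized to untreated controls.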

LNCaP [10] = experiment: Selectivity ratio of IC50 for human LNCAP cells to IC50 for inhibition of dihydrotestosterone-induced prostate specific antigen expression in human LNCAP cells; assay type: functional
Summary of the method: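 Ratio of WST-1 growth-inhibition IC50 (48 h exposure, 24 h recovery, LNCaP) to PSA gene-regulation IC50. The gene-regulation IC50 came from Hill-fitted RT-PCR isotherms in 1 nM DHT-induced LNCaP cells, three independent experiments.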

Nucleic Acid [11] = experiment: Binding affinity to 14mer DNA assessed as change in melting temperature by spectrophotometry; assay type: nucleic-acid assay
Summary of the method: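 Thermal melting of 14-mer oligonucleotide duplexes (HRE or ARE sequence) with and without polyamide, read by UV spectrophotometry in 1 cm quartz cuvettes with a thermostatted holder. Buffer was 10 mM sodium cacodylate, 10 mM KCl, 10 mM MgCl2, 5 mM CaCl2, pH 7.0. ΔTm is taken relative to the free duplex.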

U-251 [12] = experiment: Selectivity ratio of inhibition of desferrioxamine-induced VEGF mRNA expression in human LNCAP cells to inhibition of desferrioxamine-induced VEGF mRNA expression in human U251 cells; assay type: functional
LNCaP [13] = experiment: Cytotoxicity against human LNCAP cells assessed as cell viability at 0.01 to 30 uM after 48 hrs by WST1 assay; assay type: functional; summary of the method: as §3
Nucleic Acid [14] = experiment: Binding affinity to 5'-TTGCAGAACAGCAA-3' sequence of DNA assessed as change in melting temperature by spectrophotometry; assay type: nucleic-acid assay
LNCaP [15] = experiment: Inhibition of expression in human LNCAP cells at 5 uM by quantitative RT-PCR analysis
LNCaP [16] = experiment: Inhibition of dihydrotestosterone-induced prostate specific antigen expression in human LNCAP cells at 0.1 to 5 uM by quantitative RT-PCR analysis; assay type: functional, cell-based; summary of the method: as §2
LNCaP [17] = experiment: Cytotoxicity against human LNCAP cells at 0.01 to 30 uM after 48 hrs by WST1 assay; assay type: functional, cell-based; summary of the method: as §3

Structure (SMILES)	inhibition at 1 µM (U-251 [1])	inhibition (U-251 [2])	inhibition at 10 µM (LNCaP [3])	ΔTm (Nucleic Acid [4])	IC50 (LNCaP [7])	IC50 (LNCaP [9])	Ratio IC50 (LNCaP [10])	further results
Cn1cc(NC(=O)c2cc(NC(=O)c3nc(NC(=O)c4cc(NC(=O)[C@H](N)CCNC(=O)c5nc(NC(=O)c6cc(NC(=O)c7cc(NC(=O)c8sccc8Cl)cn7C)cn6C)cn5C)cn4C)cn3C)cn2C)cc1C(=O)NCCCO/N=C\c1cccc(C(=O)O)c1	60%	Active	80%	11.4 °C				
Cn1cc(NC(=O)c2cc(NC(=O)c3nc(NC(=O)c4cc(NC(=O)[C@H](N)CCNC(=O)c5nc(NC(=O)c6cc(NC(=O)c7cc(NC(=O)c8sccc8Cl)cn7C)cn6C)cn5C)cn4C)cn3C)cn2C)cc1C(=O)NCCCO/N=C\c1ccc(F)cc1	60%	Active	80%	10.5 °C				
Cn1cc(NC(=O)c2cc(NC(=O)c3cc(NC(=O)c4nc(NC(=O)[C@H](N)CCNC(=O)c5cc(NC(=O)c6cc(NC(=O)c7cc(NC(=O)c8nccn8C)cn7C)cn6C)cn5C)cn4C)cn3C)cn2C)cc1C(=O)NCCCO/N=C\c1ccc(F)cc1					600 nM	400 nM	0.7	inhibition (LNCaP [5]): Active; inhibition (LNCaP [6]): Active; Activity (LNCaP [8]): Active; ΔTm (Nucleic Acid [11]): 13.1 °C
Cn1cc(NC(=O)c2cc(NC(=O)c3nc(NC(=O)c4cc(NC(=O)[C@H](N)CCNC(=O)c5nc(NC(=O)c6cc(NC(=O)c7cc(NC(=O)c8sccc8Cl)cn7C)cn6C)cn5C)cn4C)cn3C)cn2C)cc1C(=O)NCCCO/N=C\c1cccc(F)c1	60%	Active	80%	9.4 °C				
CN(CCCNC(=O)c1cccc(C(=O)O)c1)CCCNC(=O)c1cc(NC(=O)c2cc(NC(=O)c3cc(NC(=O)c4nc(NC(=O)[C@H](N)CCNC(=O)c5cc(NC(=O)c6cc(NC(=O)c7cc(NC(=O)c8nccn8C)cn7C)cn6C)cn5C)cn4C)cn3C)cn2C)cn1C					6000 nM	> 30000 nM	>=5	Ratio (U-251 [12]): 10; Activity (LNCaP [13]): <50%; ΔTm (Nucleic Acid [14]): 14.2 °C; inhibition (LNCaP [15]): Active
Cn1cc(NC(=O)c2cc(NC(=O)c3nc(NC(=O)c4cc(NC(=O)[C@H](N)CCNC(=O)c5nc(NC(=O)c6cc(NC(=O)c7cc(NC(=O)c8nccn8C)cn7C)cn6C)cn5C)cn4C)cn3C)cn2C)cc1C(=O)NCCCO/N=C\c1cccc(C(=O)O)c1								inhibition (LNCaP [16]): Active; Activity (LNCaP [13]): <50%; Activity (LNCaP [17]): inactive; ΔTm (Nucleic Acid [11]): 2.6 °C
Cn1cc(NC(=O)c2cc(NC(=O)c3cc(NC(=O)c4nc(NC(=O)[C@H](N)CCNC(=O)c5cc(NC(=O)c6cc(NC(=O)c7cc(NC(=O)c8nccn8C)cn7C)cn6C)cn5C)cn4C)cn3C)cn2C)cc1C(=O)NCCCO/N=C\c1cccc(C(=O)O)c1					300 nM	1700 nM	6.1	inhibition (LNCaP [5]): Active; inhibition (LNCaP [6]): Active; Activity (LNCaP [8]): Active; ΔTm (Nucleic Acid [14]): 11.5 °C
